Laboratory results reported in ChEMBL document CHEMBL4699614, “Design, synthesis and biological evaluation of novel osthole-based derivatives as potential neuroprotective agents” (Bioorg Med Chem Lett, 2020).
The source made the active and inactive calls.

System: SH-SY5Y
Experiment: Neuroprotective activity against human SH-SY5Y cells assessed as Abeta42-induced cytotoxicity at 10 uM by MTT assay
Type: functional

First: CC(C)=CCc1c(OCC(=O)Nc2ccc(N3CCCC3)cc2)ccc2ccc(=O)oc12
Second: CC(C)=CCc1c(OCC(=O)N2CCN(C(=O)OC(C)(C)C)CC2)ccc2ccc(=O)oc12
The inhibition at 10 µM of the first is lower: 46.3% for the first, 61.4% for the second.

System: SH-SY5Y
Experiment: Neuroprotective activity against oxygen-glucose deprivation-induced toxicity in human SH-SY5Y cells assessed as increase in cell viability at 1 mM by MTT assay
Type: functional

Work on `CC(=O)N[C@@H](CS)C(=O)O` [ACETYLCYSTEINE] yielded an Activity of 84.3%.

System: SH-SY5Y
Experiment: Neuroprotective activity against human SH-SY5Y cells assessed as Abeta42-induced cytotoxicity at 1 uM by MTT assay
Type: functional

Going from `CC(C)=CCc1c(OCC(=O)Nc2ccc(N3CCCC3)cc2)ccc2ccc(=O)oc12` to `CC(C)=CCc1c(OCC(=O)N2CCN(C(=O)OC(C)(C)C)CC2)ccc2ccc(=O)oc12`, the inhibition at 1 µM rises from 47.8% to 55.2%.

`COc1ccc2ccc(=O)oc2c1CC=C(C)C` [OSTHOLE] was tested, and the Activity was “inactive”.

System: SH-SY5Y
Experiment: Neuroprotection against H202-induced oxidative stress in human SH-SY5Y cells assessed as increase in cell viability at 10 uM by MTT assay
Type: functional
Procedure, shortened: (§1)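 SH-SY5Y cells were given one of two insults: H2O2-induced oxidative stress, with cell viability read by MTT, or oxygen glucose deprivation (OGD)-induced cell damage. Compounds were tested at 10 µM, and the result is expressed as percent neuroprotection.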

Going from `CC(C)=CCc1c(OCC(=O)Nc2ccc(N3CCOCC3)cn2)ccc2ccc(=O)oc12` to `CC(C)=CCc1c(OCC(=O)Nc2ccc(N3CCCC3)cn2)ccc2ccc(=O)oc12`, the Activity rises from 43.5% to 45.2%.

Compared with `CC(C)=CCc1c(OCC(=O)N2CCCC2)ccc2ccc(=O)oc12`, `CC(C)=CCc1c(OCC(=O)N2CCCCC2)ccc2ccc(=O)oc12` is lower in Activity: 28% for the first, 5.5% for the second.

First: CC(C)=CCc1c(OCC(=O)Nc2ccc(N3CCCC3)cc2)ccc2ccc(=O)oc12
Second: CC(C)=CCc1c(OCC(=O)Nc2ccc(N3CCCCC3)cc2)ccc2ccc(=O)oc12
The Activity of the first is higher: 47.7% for the first, 12.5% for the second.

First: CC(C)=CCc1c(OCC(=O)N2CCNCC2)ccc2ccc(=O)oc12
Second: CC(C)=CCc1c(OCC(=O)N2CCOCC2)ccc2ccc(=O)oc12
The Activity of the first is lower: 29.2% for the first, 31.5% for the second.

Going from `COc1ccc(CNC(=O)Oc2ccc3ccc(=O)oc3c2CC=C(C)C)cc1` to `CC(C)=CCc1c(OC(=O)NC2CCCCC2)ccc2ccc(=O)oc12`, the Activity falls from 28.7% to 13%.

First: CCN1CCN(C(=O)COc2ccc3ccc(=O)oc3c2CC=C(C)C)CC1
Second: CC(C)=CCc1c(OCC(=O)N2CCN(C(=O)OC(C)(C)C)CC2)ccc2ccc(=O)oc12
The Activity of the first is lower: 33.7% for the first, 45.7% for the second.

Compared with `CC(C)=CCc1c(OCC(=O)Nc2ccc(N3CCOCC3)cc2)ccc2ccc(=O)oc12`, `CC(C)=CCc1c(OCC(=O)Nc2ccc(N3CCNCC3)cc2)ccc2ccc(=O)oc12` is lower in Activity: 39.5% for the first, 22.5% for the second.

Compared with `CC(C)(O)C1Cc2c(ccc3cc(-c4ccccc4)c(=O)oc23)O1` (stereo not drawn), `CC(C)(O)C1Cc2c(ccc3cc(-c4ccccc4F)c(=O)oc23)O1` (stereo not drawn) is higher in Activity: 19.7% for the first, 36.5% for the second.

Compared with `COc1cccc(-c2cc3ccc4c(c3oc2=O)CC(C(C)(C)O)O4)c1` (stereo not drawn), `CC(C)(O)C1Cc2c(ccc3cc(-c4cccc(F)c4)c(=O)oc23)O1` (stereo not drawn) is lower in Activity: 31% for the first, 29% for the second.

First: Cc1ccc(-c2cc3ccc4c(c3oc2=O)CC(C(C)(C)O)O4)cc1 (stereo not drawn)
Second: CC(C)(O)C1Cc2c(ccc3cc(-c4ccc(F)cc4)c(=O)oc23)O1 (stereo not drawn)
The Activity of the first is lower: 18.2% for the first, 21.3% for the second.

Going from `CC(C)=CCc1c(OCC(=O)Nc2ccc(N3CCCCC3)cn2)ccc2ccc(=O)oc12` to `CC(C)=CCc1c(OCC(=O)Nc2ccc(N3CCNCC3)cn2)ccc2ccc(=O)oc12`, the Activity rises from 32.7% to 44.5%.

System: SH-SY5Y
Experiment: Neuroprotection against oxygen-glucose deprivation-induced toxicity in human SH-SY5Y cells assessed as cytoprotection by MTT assay
Type: functional, cell-based
Procedure, shortened: (§2)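 SH-SY5Y cells were exposed to H2O2 or to oxygen glucose deprivation (OGD) cytotoxicity. EC50 was defined as the concentration giving 50% protective effect relative to the control group. Values are averages of three independent experiments, given as mean ± SEM.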

Compared with `CC(C)=CCc1c(OCC(=O)Nc2ccc(N3CCOCC3)cn2)ccc2ccc(=O)oc12`, `CC(C)=CCc1c(OCC(=O)Nc2ccc(N3CCCC3)cc2)ccc2ccc(=O)oc12` is 1.6-fold lower in EC50: 9.05 µM for the first, 5.62 µM for the second. The second is the more potent here.

Going from `CC(C)=CCc1c(OCC(=O)N2CCCC2)ccc2ccc(=O)oc12` to `CC(C)=CCc1c(OCC(=O)N2CCOCC2)ccc2ccc(=O)oc12`, the EC50 rises from 15.3 µM to > 100 µM. The first is the more potent here.

`COc1ccc(CNC(=O)Oc2ccc3ccc(=O)oc3c2CC=C(C)C)cc1` and `COc1ccc2ccc(=O)oc2c1CC=C(C)C` [OSTHOLE] are within 1.5-fold of each other in EC50: 23.3 µM for the first, 26.4 µM for the second.

Going from `CCN1CCN(C(=O)COc2ccc3ccc(=O)oc3c2CC=C(C)C)CC1` to `CC(C)=CCc1c(OCC(=O)N2CCN(C(=O)OC(C)(C)C)CC2)ccc2ccc(=O)oc12`, the EC50 falls from 12.5 µM to 3.27 µM (3.8-fold).

`COc1cccc(-c2cc3ccc4c(c3oc2=O)CC(C(C)(C)O)O4)c1` (stereo not drawn) and `CC(C)(O)C1Cc2c(ccc3cc(-c4cccc(F)c4)c(=O)oc23)O1` (stereo not drawn) are within 1.5-fold of each other in EC50: 13.3 µM for the first, 18.8 µM for the second.

`CC(C)(O)C1Cc2c(ccc3cc(-c4ccccc4F)c(=O)oc23)O1` (stereo not drawn) was tested, and the EC50 was 40.1 µM.

System: SH-SY5Y
Experiment: Neuroprotective activity against human SH-SY5Y cells assessed as Abeta42-induced cytotoxicity at 30 uM by MTT assay
Type: functional

`COc1ccc2ccc(=O)oc2c1CC=C(C)C` [OSTHOLE] was tested, and the Activity was 37.1%.

System: SH-SY5Y
Experiment: Neuroprotection against H202-induced toxicity in human SH-SY5Y cells assessed as cytoprotection by MTT assay
Type: functional, cell-based
Procedure, shortened: as §2

`CC(C)=CCc1c(OCC(=O)Nc2ccc(N3CCOCC3)cn2)ccc2ccc(=O)oc12` and `CC(C)=CCc1c(OCC(=O)Nc2ccc(N3CCCC3)cc2)ccc2ccc(=O)oc12` are within 1.5-fold of each other in EC50: 16.6 µM for the first, 11.9 µM for the second.

Going from `CC(C)=CCc1c(OCC(=O)N2CCCC2)ccc2ccc(=O)oc12` to `CC(C)=CCc1c(OCC(=O)N2CCOCC2)ccc2ccc(=O)oc12`, the EC50 falls from 67.3 µM to 27.5 µM (2.4-fold). The second is the more potent here.

Compared with `COc1ccc(CNC(=O)Oc2ccc3ccc(=O)oc3c2CC=C(C)C)cc1`, `COc1ccc2ccc(=O)oc2c1CC=C(C)C` [OSTHOLE] is lower in EC50: > 100 µM for the first, 33.3 µM for the second.

Going from `CCN1CCN(C(=O)COc2ccc3ccc(=O)oc3c2CC=C(C)C)CC1` to `CC(C)=CCc1c(OCC(=O)N2CCN(C(=O)OC(C)(C)C)CC2)ccc2ccc(=O)oc12`, the EC50 falls from 29.8 µM to 10.3 µM (2.9-fold). The second is the more potent here.

Compared with `COc1cccc(-c2cc3ccc4c(c3oc2=O)CC(C(C)(C)O)O4)c1` (stereo not drawn), `CC(C)(O)C1Cc2c(ccc3cc(-c4cccc(F)c4)c(=O)oc23)O1` (stereo not drawn) is 2.5-fold higher in EC50: 30.4 µM for the first, 75.9 µM for the second.

Compound `CC(C)(O)C1Cc2c(ccc3cc(-c4ccccc4F)c(=O)oc23)O1` (stereo not drawn) has an EC50 of 32.3 µM.

System: RAW264.7
Experiment: Inhibition of LPS-induced NO production in mouse RAW264.7 cells assessed as NO production activity at 10 uM by Griess reagent based assay
Type: functional

Going from `CC(C)=CCc1c(OCC(=O)Nc2ccc(N3CCOCC3)cn2)ccc2ccc(=O)oc12` to `CC(C)=CCc1c(OCC(=O)Nc2ccc(N3CCCC3)cc2)ccc2ccc(=O)oc12`, the “Residual NO production” value falls from 80.3% to 50.4%.

First: CC(C)=CCc1c(OCC(=O)N2CCCC2)ccc2ccc(=O)oc12
Second: CC(C)=CCc1c(OCC(=O)N2CCOCC2)ccc2ccc(=O)oc12
The “Residual NO production” value of the first is higher: 75.4% for the first, 74.1% for the second.

Compared with `COc1ccc(CNC(=O)Oc2ccc3ccc(=O)oc3c2CC=C(C)C)cc1`, `COc1ccc2ccc(=O)oc2c1CC=C(C)C` [OSTHOLE] is higher in “Residual NO production” value: 77.4% for the first, 85.6% for the second.

First: CCN1CCN(C(=O)COc2ccc3ccc(=O)oc3c2CC=C(C)C)CC1
Second: CC(C)=CCc1c(OCC(=O)N2CCN(C(=O)OC(C)(C)C)CC2)ccc2ccc(=O)oc12
The “Residual NO production” value of the first is higher: 72.3% for the first, 62.8% for the second.

First: COc1cccc(-c2cc3ccc4c(c3oc2=O)CC(C(C)(C)O)O4)c1 (stereo not drawn)
Second: CC(C)(O)C1Cc2c(ccc3cc(-c4cccc(F)c4)c(=O)oc23)O1 (stereo not drawn)
The “Residual NO production” value of the first is lower: 73.3% for the first, 106.2% for the second.

Going from `CC(C)(O)C1Cc2c(ccc3cc(-c4ccccc4F)c(=O)oc23)O1` (stereo not drawn) to `COc1ccc2c(c1)c(CC(=O)O)c(C)n2C(=O)c1ccc(Cl)cc1` [INDOMETHACIN], the “Residual NO production” value falls from 85.2% to 53.2%.

System: SH-SY5Y
Experiment: Neuroprotection against H202-induced oxidative stress in human SH-SY5Y cells assessed as increase in cell viability at 1 mM by MTT assay
Type: functional

With `CC(=O)N[C@@H](CS)C(=O)O` [ACETYLCYSTEINE] the Activity was 37.1%.

System: SH-SY5Y
Experiment: Neuroprotective activity against oxygen-glucose deprivation-induced toxicity in human SH-SY5Y cells assessed as increase in cell viability at 10 uM by MTT assay
Type: functional
Procedure, shortened: as §1

First: CC(C)=CCc1c(OCC(=O)Nc2ccc(N3CCOCC3)cn2)ccc2ccc(=O)oc12
Second: CC(C)=CCc1c(OCC(=O)Nc2ccc(N3CCCC3)cn2)ccc2ccc(=O)oc12
The Activity of the first is lower: 51.4% for the first, 58.2% for the second.

First: CC(C)=CCc1c(OCC(=O)N2CCCC2)ccc2ccc(=O)oc12
Second: CC(C)=CCc1c(OCC(=O)N2CCNCC2)ccc2ccc(=O)oc12
The Activity of the first is higher: 43.6% for the first, 28.2% for the second.

Going from `CC(C)=CCc1c(OCC(=O)Nc2ccc(N3CCCC3)cc2)ccc2ccc(=O)oc12` to `CC(C)=CCc1c(OCC(=O)Nc2ccc(N3CCOCC3)cc2)ccc2ccc(=O)oc12`, the Activity falls from 63.4% to 13.2%.

Compared with `COc1ccc(CNC(=O)Oc2ccc3ccc(=O)oc3c2CC=C(C)C)cc1`, `COc1ccc2ccc(=O)oc2c1CC=C(C)C` [OSTHOLE] is lower in Activity: 35% for the first, 28.6% for the second.

Going from `CCN1CCN(C(=O)COc2ccc3ccc(=O)oc3c2CC=C(C)C)CC1` to `CC(C)=CCc1c(OCC(=O)N2CCOCC2)ccc2ccc(=O)oc12`, the Activity falls from 48% to 23.2%.

Going from `CC(C)(O)C1Cc2c(ccc3cc(-c4ccccc4)c(=O)oc23)O1` (stereo not drawn) to `CC(C)(O)C1Cc2c(ccc3cc(-c4ccccc4F)c(=O)oc23)O1` (stereo not drawn), the Activity rises from 23.2% to 37.2%.

Going from `COc1cccc(-c2cc3ccc4c(c3oc2=O)CC(C(C)(C)O)O4)c1` (stereo not drawn) to `CC(C)(O)C1Cc2c(ccc3cc(-c4cccc(F)c4)c(=O)oc23)O1` (stereo not drawn), the Activity falls from 42.8% to 41.2%.

First: CC(C)=CCc1c(OCC(=O)N2CCN(C(=O)OC(C)(C)C)CC2)ccc2ccc(=O)oc12
Second: CC(C)=CCc1c(OCC(=O)Nc2ccc(N3CCCCC3)cn2)ccc2ccc(=O)oc12
The Activity of the first is higher: 64.6% for the first, 16.8% for the second.

Going from `CC(C)=CCc1c(OCC(=O)Nc2ccc(N3CCNCC3)cn2)ccc2ccc(=O)oc12` to `CC(C)=CCc1c(OCC(=O)Nc2ccc(N3CCNCC3)cc2)ccc2ccc(=O)oc12`, the Activity falls from 49.4% to 8.4%.

For `CC(C)(O)C1Cc2c(ccc3cc(-c4ccc(F)cc4)c(=O)oc23)O1` (stereo not drawn), the Activity was 23.5%.
